The record followed here is ChEMBL document CHEMBL4177548, “Neuroprotective Lignans from the Fruits of Schisandra bicolor var. tuberculata” (2017).

Active and inactive are the calls of the source. No cut-off for these calls is given here.

The subject of experiment [1] is SH-SY5Y. Nature of the experiment: Neuroprotective activity against Abeta (25 to 35)-induced cytotoxicity in human SH-SY5Y cells at 0.0032 to 2 uM pre-incubated for 2 hrs before Abeta (25 to 35) addition for 14 hrs by MTT assay relative to untreated control. In kind it is functional. (In general: Tetrazolium dyes change colour on reduction, which living cells bring about.)

For experiment [2], the system named is SH-SY5Y. Description: Neuroprotective activity against CoCl2-induced cytotoxicity in human SH-SY5Y cells at 0.0032 uM pre-incubated for 2 hrs before CoCl2 addition for 14 hrs by MTT assay relative to untreated control. In kind it is functional, cell-based. Summed up: (§1)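 SH-SY5Y cells were kept in DMEM with 10% FBS plus penicillin/streptomycin and plated at 15 000 cells/well for 24 h. They were pretreated 2 h with compound (0.0032, 0.08, 2 μM), then challenged with 300 μM CoCl2 (chosen to give 50–70% viability). After 14 h, MTT was added, DMSO-solubilised and read at 570 nm. Values are normalized to control (100%), means ± SEM of three replicates.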

For experiment [3], the system named is SH-SY5Y. Description: Neuroprotective activity against Abeta (25 to 35)-induced cytotoxicity in human SH-SY5Y cells at 0.0032 uM pre-incubated for 2 hrs before Abeta (25 to 35) addition for 14 hrs by MTT assay (reference value: 60.2 to 73.5%). In kind it is functional.
Experiment [4] concerns SH-SY5Y. Nature of the experiment: Neuroprotective activity against Abeta (25 to 35)-induced cytotoxicity in human SH-SY5Y cells at 0.08 uM pre-incubated for 2 hrs before Abeta (25 to 35) addition for 14 hrs by MTT assay (reference value: 60.2 to 73.5%). In kind it is functional.
Experiment [5] relates to SH-SY5Y. Description: Neuroprotective activity against Abeta (25 to 35)-induced cytotoxicity in human SH-SY5Y cells at 2 uM pre-incubated for 2 hrs before Abeta (25 to 35) addition for 14 hrs by MTT assay (reference value: 60.2 to 73.5%). In kind it is functional.
The subject of experiment [6] is SH-SY5Y. Description: Neuroprotective activity against H2O2-induced cytotoxicity in human SH-SY5Y cells at 0.0032 to 2 uM pre-incubated for 2 hrs before H2O2 addition for 14 hrs by MTT assay relative to untreated control. In kind it is functional. In a few lines:
(§2)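 Hydrogen peroxide injury: SH-SY5Y cells (DMEM, 10% FBS, penicillin/streptomycin) were seeded at 15 000 cells/well and left 24 h. They received test compounds at 0.0032, 0.08 or 2 μM for 2 h before 350 μM H2O2. MTT read-out followed at 14 h: DMSO dissolution, OD 570 nm. Viability is expressed as % of control, triplicate, means ± SEM, one-way ANOVA with Newman-Keuls.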

Experiment [7] has as its system SH-SY5Y. Description: Neuroprotective activity against CoCl2-induced cytotoxicity in human SH-SY5Y cells at 0.0032 to 2 uM pre-incubated for 2 hrs before CoCl2 addition for 14 hrs by MTT assay relative to untreated control. In kind it is functional. Summed up:
as §1

For experiment [8], the system named is SH-SY5Y. Description: Neuroprotective activity against H2O2-induced cytotoxicity in human SH-SY5Y cells at 0.0032 uM pre-incubated for 2 hrs before H2O2 addition for 14 hrs by MTT assay relative to untreated control. In kind it is functional, cell-based. Summed up: as §2
Experiment [9] relates to SH-SY5Y. Nature of the experiment: Neuroprotective activity against Abeta (25 to 35)-induced cytotoxicity in human SH-SY5Y cells at 50 uM pre-incubated for 2 hrs before Abeta (25 to 35) addition for 14 hrs by MTT assay (reference value: 60.2%). In kind it is functional, cell-based.

Regarding `COc1cc([C@H]2c3cc4c(cc3C[C@@H](C)[C@@H]2C)OCO4)ccc1O`, the Activity is recorded as over 15% with SH-SY5Y [1], 84.5% with SH-SY5Y [3], 71.9% in the experiment on SH-SY5Y [4] and 75.7% with SH-SY5Y [5]. In addition, the outcome with SH-SY5Y [2] was Active.
For the compound `COc1cc(C[C@H](CO)[C@H](C)Cc2ccc(O)c(OC)c2)ccc1O`, the Activity was over 15% with SH-SY5Y [6], 77.4% in the experiment on SH-SY5Y [3], 74.3% in the experiment on SH-SY5Y [4] and 69.2% in the experiment on SH-SY5Y [5].
Regarding `COc1ccc([C@H]2O[C@H](c3ccc(OC)c(OC)c3)[C@@H](C)[C@H]2C)cc1OC` [GANSCHISANDRINE], the Activity in the experiment on SH-SY5Y [7] is over 15%; in the experiment with SH-SY5Y [1] it was over 15%; in the experiment with SH-SY5Y [3], 75.1%; in the experiment with SH-SY5Y [4], 85.3%; in the experiment with SH-SY5Y [5], 79.8%.
Regarding `COc1cc(C[C@H](C)[C@H](CO)Cc2ccc3c(c2)OCO3)ccc1O`, the Activity in the experiment with SH-SY5Y [1] is recorded as over 15%; in the experiment on SH-SY5Y [3] it was 75.8%; in the experiment on SH-SY5Y [4], 88.2%; in the experiment with SH-SY5Y [5], 82.4%. Besides, the outcome with SH-SY5Y [2] was Active.
Consider `COc1cc([C@H]2O[C@@H](c3ccc(OC)c(OC)c3)[C@H](C)[C@H]2C)ccc1O`, for which, in the experiment on SH-SY5Y [2], the result was Active. Also, the results for the Activity with SH-SY5Y [3], in the experiment on SH-SY5Y [4] and in the experiment with SH-SY5Y [5] were 81.7%, 75.3% and 75.3%, respectively.
Consider `C=C(Cc1ccc2c(c1)OCO2)[C@H](C)Cc1ccc(O)c(OC)c1`, for which the Activity was over 15% in the experiment on SH-SY5Y [1], 84.7% in the experiment on SH-SY5Y [3], 78.5% in the experiment with SH-SY5Y [4] and 78.1% in the experiment on SH-SY5Y [5]. In addition, the outcome in the experiment with SH-SY5Y [8] was Active.
As to VITAMIN E, the Activity in the experiment with SH-SY5Y [9] stood at 72.5%.
On to `COc1ccc([C@@H]2O[C@@H](c3ccc(O)c(OC)c3)[C@@H](C)[C@H]2C)cc1O`, for which the Activity with SH-SY5Y [1] is on record as over 15%; in the experiment on SH-SY5Y [3] it was 64.5%; in the experiment with SH-SY5Y [4], 77.1%; in the experiment on SH-SY5Y [5] it was 71%.
As to `COc1ccc([C@H]2O[C@@H](c3ccc(OC)c(OC)c3)[C@H](C)[C@@H]2C)cc1OC` [GALGRAVIN], the Activity was over 15% in the experiment on SH-SY5Y [6]; over 15% in the experiment on SH-SY5Y [1]; 76.9% with SH-SY5Y [3]; 92.9% with SH-SY5Y [4]; 86.7% in the experiment with SH-SY5Y [5].
In the case of `COc1cc(C[C@H](C)[C@H](COC(C)=O)Cc2ccc3c(c2)OCO3)ccc1O`, the Activity with SH-SY5Y [6] is recorded as over 15%; in the experiment on SH-SY5Y [1] it was over 15%; in the experiment on SH-SY5Y [3] it was 73.1%; in the experiment with SH-SY5Y [4], 80.2%; in the experiment with SH-SY5Y [5], 87%.
As to `COc1cc(C[C@@H](COC(C)=O)[C@@H](C)Cc2ccc3c(c2)OCO3)ccc1O`, the Activity in the experiment with SH-SY5Y [3] was found to be 68.3%; in the experiment on SH-SY5Y [4], 80.8%; in the experiment on SH-SY5Y [5], 69%.
`COc1cc(C[C@@H](C)[C@H](C)Cc2ccc3c(c2)OCO3)ccc1O`: the Activity with SH-SY5Y [6] was over 15%; in the experiment with SH-SY5Y [3], 73.5%; with SH-SY5Y [4], 77.1%; with SH-SY5Y [5], 72%. Further, the outcome in the experiment with SH-SY5Y [2] was Active.
As to `COc1cc(C[C@H](CO)[C@H](C)Cc2ccc3c(c2)OCO3)ccc1O`, the Activity with SH-SY5Y [3] is on record as 70.8%; in the experiment with SH-SY5Y [4], 83.6%; in the experiment on SH-SY5Y [5], 84.2%.
For the compound `C[C@@H]1[C@@H](CO)[C@H](c2ccc3c(c2)OCO3)O[C@H]1c1ccc2c(c1)OCO2`, the Activity is over 15% in the experiment with SH-SY5Y [1], 71.3% with SH-SY5Y [3], 94.3% in the experiment with SH-SY5Y [4] and 87.3% in the experiment on SH-SY5Y [5]. The result in the experiment on SH-SY5Y [2] was Active.
In the case of `COc1cc([C@H]2O[C@@H](c3ccc4c(c3)OCO4)[C@H](C)[C@H]2COC(C)=O)ccc1O`, the Activity is recorded as over 15% in the experiment on SH-SY5Y [6]; over 15% in the experiment on SH-SY5Y [1]; 68.6% with SH-SY5Y [3]; 88.6% with SH-SY5Y [4]; 79.3% in the experiment with SH-SY5Y [5]. In addition, the outcome in the experiment on SH-SY5Y [2] and in the experiment on SH-SY5Y [8] was Active.
On to `COc1cc(C[C@@H](C)[C@H](C)[C@@H](O)c2ccc3c(c2)OCO3)ccc1O`, for which the Activity is over 15% in the experiment with SH-SY5Y [7]; over 15% with SH-SY5Y [6]; over 15% with SH-SY5Y [1]; 81.6% with SH-SY5Y [3]; 83.3% in the experiment on SH-SY5Y [4]; 76.6% in the experiment with SH-SY5Y [5]. For the same compound, the result with SH-SY5Y [2] and in the experiment on SH-SY5Y [8] was Active.
As to `COc1ccc(C(=O)O[C@H](c2ccc(OC)c(OC)c2)[C@@H](C)C(C)=O)cc1OC`, the Activity is over 15% in the experiment with SH-SY5Y [1], 78.4% in the experiment on SH-SY5Y [3], 85.1% in the experiment with SH-SY5Y [4] and 80.4% in the experiment on SH-SY5Y [5]. In addition, the outcome with SH-SY5Y [2] was Active.
Consider `COc1cc(C[C@@H](C)[C@H](C)Cc2ccc(O)c(OC)c2)ccc1O` [(-)-DIHYDROGUAIARETICACID], for which the Activity in the experiment with SH-SY5Y [7] is recorded as over 15%; with SH-SY5Y [3], 79.2%; in the experiment on SH-SY5Y [4], 85.1%; in the experiment on SH-SY5Y [5], 80.8%. Further, the outcome with SH-SY5Y [2] and in the experiment on SH-SY5Y [8] was Active.
Turning to `COc1cc(C[C@@H](COC(C)=O)[C@@H](C)Cc2ccc(O)c(OC)c2)ccc1O`, the Activity with SH-SY5Y [6] is over 15%; in the experiment on SH-SY5Y [1] it was over 15%; in the experiment on SH-SY5Y [3], 74.1%; in the experiment with SH-SY5Y [4], 81%; with SH-SY5Y [5], 83.2%.
